# Most compounds without a hit are left out; they make up all but 3.9% or so of the library.
# FLuc inh counter: counter-screen for luciferase assay inhibitors: firefly luciferase inhibition | ATPLite firefly luciferase biochemical luminescence, 10 min | inhibition, % at 10 µM | 200,000 compounds, 1.5% hits;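 active = inhibition above about 50% when tested at 10 µM, limit read from the data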
# FLuc act counter: affects firefly luciferase, flagging false hits in luciferase stimulation screens. P08659. ATPlite luciferase biochemical, luminescence, 10 min; 0 = ATP-free wells, 1 = DMSO control. activation factor at 10 µM. 200,000 tested, under 10 active;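 active = luciferase activation factor, scaled between plate controls, of at least 2 with compound at 10 µM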
#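 System: luciferase plus luciferin reagent, cell-free; medium: PBS as buffer for the ATP substrate; dosing: test compounds dosed from 2 mM stocks in 100% DMSO; timing: 10 min post-reagent at room temperature; measured by: luminescence measurement of luciferase light output; evaluation: luciferase activation, seen as luminescence increase over controls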
# STAT1 activator: STAT1 signaling activation. NIH 3T3 STAT1-luciferase reporter, IFN-gamma, luminescence; 100% = IFN-gamma alone, no compound. 200,000 compounds, 2.6% hits. activation (% of control), % at 5.5 µM;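 active = activation above the screen-wide mean activation plus 3 SD, cut at about 130% in these data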
# APP 5'UTR act: activates APP 5'UTR luciferase reporter | SH-SY5Y APP 5'UTR luciferase reporter, luminescence; zero percent = DMSO vehicle wells | activation, % at 2 µM | 190,000 compounds, 1% hits;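 active = activation above a set limit, based on mean plus 3 SD of controls, cut at about 140% in these data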
# Rad51 HR inh: blocks human Rad51 in homologous recombination; hRad51 DNA strand exchange, fluorescence dequenching; inhibition, % at 10 µM; 200,000 compounds, 0.085% hits; AID 1385;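 active = inhibition above 40% at the single screening dose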
# Target sequence (Q06609 whole entry, looked up): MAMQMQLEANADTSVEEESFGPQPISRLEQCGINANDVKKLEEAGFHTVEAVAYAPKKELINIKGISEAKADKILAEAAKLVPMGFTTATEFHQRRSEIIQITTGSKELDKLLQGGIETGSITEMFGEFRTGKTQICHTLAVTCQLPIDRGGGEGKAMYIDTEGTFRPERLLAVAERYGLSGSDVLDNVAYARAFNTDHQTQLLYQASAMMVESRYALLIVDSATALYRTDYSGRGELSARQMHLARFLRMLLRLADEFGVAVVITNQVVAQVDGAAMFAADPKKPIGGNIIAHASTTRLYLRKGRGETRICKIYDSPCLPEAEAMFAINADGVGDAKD
#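 System: hRad51 filaments on single-stranded DNA; reagent: Fluorescein- and BHQ1-tagged 47-mer duplex; compound dosing: one concentration, 10 µM final; timing: filaments 15 min 37 °C, then compound 30 min; measured by: fluorescein emission 520 nm, excitation 485 nm; benchmarks: per-plate controls and blanks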
# NF-kB neuron act: raises NF-kB expression in human neuronal cells. NF-kB reporter expression; stronger effect = higher value. fold change at 12.5 µM. 190,000 compounds, 1.6% hits. AID 1239; in the data active = fold change above about 3.3
# A number is an active result; - = inactive; . = not tested or not shown.
SMILES,FLuc inh counter,FLuc act counter,STAT1 activator,APP 5'UTR act,Rad51 HR inh,NF-kB neuron act
CCN(CC)C(=O)COc1ccc(-c2ccccc2)cc1,-,-,131.9,-,-,-
C(=N\NC1=Nc2cccc3cccc1c23)/c1cccnc1,59.6,-,150.1,-,-,-
CC(NS(=O)(=O)c1cccc(Cl)c1)C(=O)Nc1ccc(-c2nc3ccccc3s2)cc1 (stereo not drawn),-,-,-,-,-,-
O=C(Nc1ccc(SC(F)F)cc1)c1ccc(F)cc1,-,-,137,-,-,4.7
COCCN(CCOC)S(=O)(=O)c1ccc(C(=O)Nc2sc3c(c2C(N)=O)CCCCC3)cc1,-,-,129,-,-,-
COc1ccc2oc(=O)c(-c3csc(Nc4ccc(O)cc4)n3)cc2c1,-,-,-,-,.,3.65
CN(C)/C=C1\Oc2ccc3ccccc3c2C1=O,-,-,135.4,-,-,3.73
Cc1ccc2oc(-c3ccc(NC(=O)c4cccnc4)cc3)nc2c1,-,-,144,225,-,-
N=C1C(c2nc3ccccc3s2)=C(O)CN1Cc1ccccc1,-,-,131,-,-,-
O=C(CSc1nnc(NC2CCCCC2)s1)Nc1ccc(N2CCOCC2)cc1,-,-,-,-,-,-
Cc1ccc(S(C)(=O)=N/C=C2\C(=O)c3sccc3N(C)S2(=O)=O)cc1 (stereo not drawn),.,.,.,.,-,.
COC(=O)C1(C(C[N+](=O)[O-])c2ccc(C)cc2)C(=O)NCC1c1ccco1 (stereo not drawn),.,.,.,.,-,.
O=[N+]([O-])c1ccc(-c2cnc[nH]2)cc1,.,.,.,.,-,.
COCCCN=C1NN=C(c2cc(C)n(-c3ccccc3F)c2C)CS1,84,-,-,187,.,-
CC(C)(C)c1ccc(S(=O)(=O)NCC(=O)Nc2ccc(-c3nc4ccccc4s3)cc2)cc1,-,-,-,-,-,-
CC(=O)Nc1ccc(NC(=O)Oc2ccccc2)cc1,-,-,-,-,-,-
O=C(CSc1nnc(NC(=O)c2ccco2)s1)NCc1ccc2c(c1)OCO2,-,-,-,-,-,-
Cc1[nH]c2ccccc2c1-c1csc(NC(=O)CSCCO)n1,-,-,-,-,-,-
O=C(c1ccccc1)c1cc(-c2ccccc2)on1,81,-,-,184,-,-
CC1CCCCC1NC(=O)/C(C#N)=C/c1ccccc1F (stereo not drawn),-,-,-,-,-,-
CS(=O)(=O)N(CC(=O)NCc1ccncc1)c1cc(Cl)ccc1Cl,-,-,-,-,-,-
CC(=O)CSc1ncnc2c1cnn2-c1ccccc1,-,-,-,-,-,7.19
Cc1ccc(NC(=O)c2ccccc2)s1,76.1,-,-,159.7,-,6.63
Cc1ccc(NC(=O)c2ccc3c(c2)OCCO3)cc1S(=O)(=O)Nc1cccc(Cl)c1,-,-,-,-,-,-
CCn1ncc(C(=O)Nc2cccc(Cl)c2)c1C,-,-,144,-,-,-
SMILES,FLuc inh counter,FLuc act counter,STAT1 activator,APP 5'UTR act,Rad51 HR inh,NF-kB neuron act
CCC(=O)Nc1cc2nn(-c3ccccc3)nc2cc1Cl,73.8,-,143.6,-,-,-
O=[N+]([O-])c1ccc(N/N=C/c2c[nH]c3ccccc23)cc1,-,-,-,-,-,-
COc1ccc(CCNC(=O)Nc2ccc3c(c2)OCO3)cc1OC,-,-,-,-,.,-
CSc1ccc(-c2nnn(Cc3ccccn3)n2)cc1,-,-,140,-,-,-
Nc1ncc(Br)cc1N=Cc1ccccc1,-,-,149.2,-,-,4.66
Cc1ccccc1Nc1ncnc2c1cnn2-c1ccccc1,-,-,129.6,-,-,-
O=C(CSc1nnc(NC(=O)c2ccc3c(c2)OCO3)s1)NCc1ccco1,91,-,-,-,-,-
CCOC(=O)Cc1csc(NC(=O)c2csc3c2CCCC3)n1,-,-,-,-,-,-
COc1ccc(C)c2sc(N(CCCN(C)C)C(=O)c3ccc(S(=O)(=O)N(C)C)cc3)nc12,-,-,-,-,47,-
[O-]/[N+](=C\c1ccncc1)c1ccc(Br)cc1,-,-,-,-,.,4.5
CCOc1ncccc1C(=O)OCC(=O)Nc1ccc(-c2nc3ccc(C)cc3s2)cc1,-,-,-,164,.,3.5
CC(=O)c1c(C)[nH]c(C(=O)Nc2ccc3c(c2)OCCO3)c1C,-,-,138,193,-,5.5
CN(C)c1ccc(NC(=S)c2ccccn2)cc1,94.9,-,-,-,.,-
O=S(=O)(CCSc1ccc(C(F)(F)F)cn1)c1ccc(Cl)cc1,.,.,.,.,-,.
O=C(c1ccc(-c2ccccc2)cc1)N1CCN(c2ccccn2)CC1,-,-,-,-,-,-
O=C(OCC(=O)N1CCc2ccccc21)c1ccccn1,-,-,-,-,-,-
O=C(N/N=C1\C/C(=N\NC(=O)c2ccncc2)c2ccccc21)c1ccncc1,69,-,-,-,-,-
CCOC(=O)Cn1c(-c2ccccc2)nc2ccccc2c1=O,-,-,129,-,-,-
Clc1cccc(OCc2nc(-c3ccncc3)no2)c1,-,-,-,-,-,-
c1ccc(OCCN2CCN(Cc3nc(-c4ccc5c(c4)OCO5)no3)CC2)cc1,-,-,-,-,.,-
CN=c1scc(-c2ccccc2F)n1/N=C/c1ccc[nH]1,97,-,-,-,-,-
CN(C)/C=N/c1sc2c(c1C#N)CCC2,-,-,-,-,-,-
O=C(COC(=O)/C=C/c1ccco1)NCc1ccc2c(c1)OCO2,-,-,-,-,-,-
CCc1ccc(-c2nc(CCl)cs2)cc1,64.8,-,147.4,-,-,-
C/C(=N\NC(=O)c1ccc(Cl)cc1)c1cccs1,90,-,-,-,-,5.4
SMILES,FLuc inh counter,FLuc act counter,STAT1 activator,APP 5'UTR act,Rad51 HR inh,NF-kB neuron act
CN(C)c1ccc(NC(=O)Oc2ccccc2)cc1,74.0,-,130.5,-,-,-
CCn1nnnc1SCC(=O)Nc1ccc2c(c1)OCCO2,-,-,139,-,-,-
O=c1[nH]c(=S)[nH]c(O)c1N=Nc1ccc(-c2ccccc2)cc1[N+](=O)[O-],-,-,-,-,-,-
COC(=O)CCC(=O)Nc1cccc(Br)c1,-,-,-,-,-,-
CC(=O)Nc1ccc(NC(=S)Nc2ccc(Br)cc2)cc1,.,.,.,.,-,.
O=C(/C=C/c1ccccc1)c1ccccn1,71,-,-,-,-,-
Nc1cccc2nc3ccccc3cc12,-,-,171.8,.,-,3.86
CCC(=O)Nc1ccc(NC(=O)c2ccccc2)nc1,62,-,-,-,-,-
NC(=S)Nc1nccc(-c2cccs2)n1,-,-,-,-,40.7,-
